Results: paper PMC6605687 (The Journal of General Physiology, 2019)
Residue numbers refer to the chain shown, from its start.

Tests used:
Type in all cases: cell-based
[1] = biological target: T1, rP2X2 Arg290Lys (Rattus norvegicus, UniProt P49653, R290K); assay: Two-electrode voltage clamp, oocytes expressing rP2X2 Arg290Lys
T1 sequence (P49653 1-472 R290K): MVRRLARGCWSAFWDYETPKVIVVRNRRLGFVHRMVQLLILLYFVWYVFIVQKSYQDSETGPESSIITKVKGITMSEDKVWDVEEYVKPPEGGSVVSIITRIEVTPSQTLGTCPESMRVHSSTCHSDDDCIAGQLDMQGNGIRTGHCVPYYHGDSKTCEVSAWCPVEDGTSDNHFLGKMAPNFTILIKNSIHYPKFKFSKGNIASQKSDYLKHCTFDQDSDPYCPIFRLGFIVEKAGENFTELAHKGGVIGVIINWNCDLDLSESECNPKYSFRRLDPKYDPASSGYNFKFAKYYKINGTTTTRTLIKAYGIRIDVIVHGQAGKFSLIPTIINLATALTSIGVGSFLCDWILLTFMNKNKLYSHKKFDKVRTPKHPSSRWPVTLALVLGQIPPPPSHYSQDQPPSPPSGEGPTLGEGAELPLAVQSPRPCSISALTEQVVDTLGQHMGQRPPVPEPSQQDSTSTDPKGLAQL
Summary of the method: (§1)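 Mutations were made by site-directed mutagenesis. Xenopus oocytes were injected with rP2X2 mRNA and incubated in L-15 at 18°C. Two-electrode voltage clamp was done 1–2 days later at −40 mV under ND96 perfusion (pH 7.4). ATP concentration-response currents were normalised and fitted to a one-component Hill equation for EC50 and Hill coefficient. Results are mean ± SEM, tested by one-way ANOVA with Dunnett's test against WT.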

[2] = biological target: T2, rP2X2 Lys188Arg (Rattus norvegicus, UniProt P49653, K188R); assay: Two-electrode voltage clamp, oocytes expressing rP2X2 Lys188Arg
T2 sequence (P49653 1-472 K188R): T1 sequence (P49653 1-472 R290K) with K188R, K290R
Summary of the method: as §1

[3] = biological target: T3, rP2X2 Lys71Gln (Rattus norvegicus, UniProt P49653, K71Q); assay: Two-electrode voltage clamp, oocytes expressing rP2X2 Lys71Gln
T3 sequence (P49653 1-472 K71Q): T1 sequence (P49653 1-472 R290K) with K71Q, K290R
Summary of the method: as §1

[4] = biological target: T4, rP2X2-3T receptors (Rattus norvegicus, UniProt P49653, C348T/C430T/C9T); assay: Single channel outside-out patch-clamp recordings, HEK-293 cells; conditions: agonist 1 µM, mean ± SEM
T4 sequence (P49653 1-472 C9T/C348T/C430T): T1 sequence (P49653 1-472 R290K) with C9T, K290R, C348T, C430T
Summary of the method: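 HEK-293 cells were co-transfected by calcium phosphate with rP2X2-3T DNA plus GFP DNA to mark transfected cells, then recorded within 24 h. Outside-out patches were held at −120 mV. Pipette contained 147 NaF, 10 EGTA and 10 HEPES (mM, pH 7.3). Agonist at 1, 10 or 100 µM in extracellular saline (pH 7.3) was applied by fast perfusion for 10 s per 12-s sweep, at 1-min intervals. Amplitudes came from Gaussian fits to all-points histograms, with 2–5 sweeps averaged per patch.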

[5] = biological target: T5, rP2X2 Val70Vah (Rattus norvegicus, UniProt P49653); assay: Two-electrode voltage clamp, oocytes expressing rP2X2 Val70Vah
T5 sequence (P49653 1-472): T1 sequence (P49653 1-472 R290K) with K290R

- EC50 [1]: 460 ± 60 µM
- EC50 [2]: 57 ± 8 µM
- EC50 [3]: 6300 µM
- SDopen (SD of the open state amplitude) [4]: 1.02 ± 0.1
- Fold increase in EC50, Val70Vah versus WT ([5]; Val70Vah compared with WT): fourfold
- EC50 ([5]; Val70Vah, mean ± SEM): 120 ± 2 µM
SMILES: Nc1ncnc2c1ncn2[C@@H]1O[C@H](COP(=O)(O)OP(=O)(O)OP(=O)(O)O)[C@@H](O)[C@H]1O [ATP, Adenosine 5′-triphosphate]
